Source: paper PMC9352332 (ACS Omega, 2022)

Tests used:
[1] = molecular target: ALR2 (Homo sapiens, UniProt P15121); assay: ALR2 in vitro enzyme inhibition assay; type: biochemical; conditions: for selectivity of inhibition, ALR2 versus ALR1 (in words): judged from ALR1 and ALR2 in vitro inhibition data
[2] = tested on: advanced glycation end products (AGEs); assay: Bovine serum albumin glycation; type: biochemical; conditions: BSA 1 mg mL–1, 0.5 M glucose, test compound (1 mM), pH 7.4, 50 °C, 4 days; AG positive control 100 μM
Outline: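 BSA and glucose were incubated in 0.1 M PBS, in the dark, with or without test compound. AGE fluorescence was read at excitation 350 nm and emission 460 nm. Percent inhibition was calculated from the glucose-dependent fluorescence increase (BSA ± glucose), compared with the BSA + glucose signal with or without test compound. A vehicle served as the negative control. Values are mean ± S.E.M. of three independent incubations, with Student t-test vs aminoguanidine.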

[3] = DPPH free-radical scavenging; conditions: DPPH 0.025 mg mL–1 in methanol, 100 μM test compound, 517 nm
Outline: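 Test compound mixed with methanolic DPPH and read spectrophotometrically. Percent scavenging is calculated from absorbance of sample relative to control. Ascorbic acid is the positive control.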

[4] = molecular target: ALR1 (Bos taurus, UniProt Q3ZCJ2); assay: ALR1 in vitro enzyme inhibition assay; type: biochemical, calf
ALR1, sequence (Q3ZCJ2 whole entry): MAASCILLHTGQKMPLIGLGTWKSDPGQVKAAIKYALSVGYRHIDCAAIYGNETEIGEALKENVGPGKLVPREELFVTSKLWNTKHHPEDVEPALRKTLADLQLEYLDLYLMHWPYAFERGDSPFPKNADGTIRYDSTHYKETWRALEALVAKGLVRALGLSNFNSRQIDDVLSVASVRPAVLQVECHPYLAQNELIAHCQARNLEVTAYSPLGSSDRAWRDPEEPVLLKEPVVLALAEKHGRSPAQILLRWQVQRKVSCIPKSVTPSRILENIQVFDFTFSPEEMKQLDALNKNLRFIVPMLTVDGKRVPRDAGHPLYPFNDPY
Outline: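 Enzyme in sodium phosphate buffer pH 6.2, preincubated 10 min at 32 °C with test compound and substrate, without NADPH. Reaction started with NADPH and followed for 5 min. Absorbance read before and after cofactor addition gives % inhibition. Compound dissolved in DMSO and diluted in water to 0.1% DMSO in assay. Valproic acid is the standard. IC50 from nonlinear regression of log concentration vs remaining activity.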

SMILES	IC50 [1] [µM]	selectivity of inhibition, ALR2 versus ALR1 (in words) [1]	IC50 [4] [µM]	% inhibition of AGEs (advanced glycation end-product formation) [2] [%]	% FRSA (percent free-radical scavenging activity) [3] [%]
Cc1ccc(O)c(C=NNC(=S)Nc2ccccc2)c1 [3a, 2-(2-Hydroxy-5-methylbenzylidene)-N-phenylhydrazinecarbothioamide]	4.99 ± 0.035	strong but nonselective inhibition of ALR1 and ALR2	5.13 ± 0.037	59.12	56.78
Cc1ccc(NC(=S)NN=Cc2cc(C)ccc2O)c(C)c1 [3b, N-(2,4-Dimethylphenyl)-2-(2-hydroxy-5-methylbenzylidene)hydrazinecarbothioamide]	2.55 ± 0.021	strong and selective inhibition of ALR2		50.78	63.24
COc1cccc(NC(=S)NN=Cc2cc(C)ccc2O)c1 [3c, 2-(2-Hydroxy-5-methylbenzylidene)-N-(3-methoxyphenyl)hydrazinecarbothioamide]	1.42 ± 0.024	strong and selective inhibition of ALR2		66.40	65.67
Cc1ccc(O)c(C=NNC(=S)NCc2ccc(Cl)cc2)c1 [3d, N-(4-Chlorobenzyl)-2-(2-hydroxy-5-methylbenzylidene)hydrazinecarbothioamide]				62.81	61.34
Cc1ccc(O)c(C=NNC(=S)NCc2ccccc2)c1 [3e, N-Benzyl-2-(2-hydroxy-5-methylbenzylidene)hydrazinecarbothioamide]				56.73	65.66
Cc1ccc(O)c(C=NNC(=S)NC2CCCCC2)c1 [3f, N-Cyclohexyl-2-(2-hydroxy-5-methylbenzylidene)hydrazinecarbothioamide]				59.86	57.84
Cc1ccc(NC(=S)NN=Cc2cc(C)ccc2O)cc1 [3h, 2-(2-Hydroxy-5-methylbenzylidene)-N-(p-tolyl)hydrazinecarbothioamide]	3.8 ± 0.072	strong but nonselective inhibition of ALR1 and ALR2	15.8 ± 0.027		64.94
Cc1ccc(O)c(C=NNC(=S)Nc2c(C)cccc2C)c1 [3i, N-(2,6-Dimethylphenyl)-2-(2-hydroxy-5-methylbenzylidene)hydrazinecarbothioamide]	2.06 ± 0.057	strong but nonselective inhibition of ALR1 and ALR2	2.14 ± 0.031	64.41	71.34
Cc1ccc(O)c(C=NNC(=S)Nc2ccc(F)cc2F)c1 [3j, N-(2,4-Difluorophenyl)-2-(2-hydroxy-5-methylbenzylidene)hydrazinecarbothioamide]	4.95 ± 0.066	strong and selective inhibition of ALR2		61.60	66.57
Cc1ccc(O)c(C=NNC(=S)Nc2cccc(F)c2)c1 [3k, N-(3-Fluorophenyl)-2-(2-hydroxy-5-methylbenzylidene)hydrazinecarbothioamide]	14.03 ± 0.047	strong and selective inhibition of ALR2			53.88
Cc1ccc(O)c(C=NNC(=S)Nc2ccccc2C)c1 [3m, 2-(2-Hydroxy-5-methylbenzylidene)-N-(o-tolyl)hydrazinecarbothioamide]	1.96 ± 0.029	strong but nonselective inhibition of ALR1 and ALR2	4.57 ± 0.076	53.08	63.87
Cc1ccc(O)c(C=NNC(=S)NCCc2ccccc2)c1 [3o, 2-(2-Hydroxy-5-methylbenzylidene)-N-phenethylhydrazinecarbothioamide]	12.15 ± 0.083	strong and selective inhibition of ALR2			68.56
N=C(N)NN [6-AG, 6-Aminoguanidine, reference compound]				79.34	

The next lines start with results.

IC50 [1] [µM]	selectivity of inhibition, ALR2 versus ALR1 (in words) [1]	IC50 [4] [µM]	SMILES	% inhibition of AGEs (advanced glycation end-product formation) [2] [%]	% FRSA (percent free-radical scavenging activity) [3] [%]
8.37 ± 0.062	strong and selective inhibition of ALR2		Cc1ccc(O)c(C=NNC(=S)Nc2ccc(Br)cc2)c1 [3g, N-(4-Bromophenyl)-2-(2-hydroxy-5-methylbenzylidene)hydrazinecarbothioamide]	51.33	53.56
3.8 ± 0.027	strong and selective inhibition of ALR2		Cc1ccc(O)c(C=NNC(=S)Nc2ccc(Cl)cc2)c1 [3l, N-(4-Chlorophenyl)-2-(2-hydroxy-5-methylbenzylidene)hydrazinecarbothioamide]	56.61	62.44
3.11 ± 0.038	strong and selective inhibition of ALR2		Cc1ccc(O)c(C=NNC(=S)Nc2ccc(C(C)C)cc2)c1 [3n, 2-(2-Hydroxy-5-methylbenzylidene)-N-(4-isopropylphenyl)hydrazinecarbothioamide]	68.66	55.93
10.67 ± 0.064	strong and selective inhibition of ALR2		Cc1ccc(O)c(C=NNC(=S)Nc2ccc(N(C)C)cc2)c1 [3p, N-(4-(Dimethylamino)phenyl)-2-(2-hydroxy-5-methylbenzylidene)hydrazinecarbothioamide]	64.81	71.53
